A short description of data set [1]: Oral bioavailability in monkey 1 mg/kg. The settings on record: rhesus monkey, in vivo. It counts as ADME, organism-based, Macaca mulatta. Summed up:
(§1)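 Rat PK used 1 mg/kg iv and 2 mg/kg po, while dog and monkey received 0.5 mg/kg iv and 1 mg/kg po. Oral dosing was given as a solution, either in ethanol/PEG400/water (20:40:40, v/v/v) or in Inwittor 742/Tween 80, depending on the compound. Plasma CLp, Vdss, t1/2 and F% were derived from these studies.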

Data set [2] addresses T1, Substance-P receptor (Homo sapiens, UniProt P25103). Description: Displacement of [125I]substance P from human NK1 receptor expressed in CHO cells in presence of human serum. It counts as cell-based. The procedure, abridged:
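Inhibition of [¹²⁵I]substance P binding to human NK1 receptor in vitro, with 50% human serum added to the binding medium; IC₅₀ (nM) derived.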
(In general: Loss of bound radioactivity is the signal in a displacement assay; it reports binding, not function.)

Data set [3] is described as follows: Volume of distribution at steady state in rat at 1 mg/kg, iv and 2 mg/kg, po. It counts as ADME, organism-based. The settings on record: in vivo, read-out: Vdss. The procedure, abridged:
as §1

Data set [4] has as its system Gerbillinae. Description: Antagonist activity at NK1 receptor in iv dosed gerbil brain assessed as inhibition of GR73632-induced foot tapping after 1 hr. It counts as functional, organism-based. Summed up:
(§2)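 Gerbils received the antagonist iv 1 h before central administration of the NK1 agonist GR73632. Hind-foot tapping was scored. ID50 (mg/kg) was derived for blockade of tapping, and plasma and brain IC50 (nM) were derived from drug levels at 1 h […].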

Data set [5] can be described thus: Plasma clearance in monkey at 0.5 mg/kg, iv and 1 mg/kg, po. It counts as ADME, organism-based, Macaca mulatta. The settings on record: rhesus monkey. The procedure, abridged: as §1
Data set [6] can be described thus: Half life in rat at 1 mg/kg, iv and 2 mg/kg, po. It counts as ADME, organism-based. The settings on record: in vivo. Summed up:
as §1

The nature of data set [7]: Oral bioavailability in dog 1 mg/kg. It counts as ADME, organism-based, Canis lupus familiaris. Particulars: in vivo. Summed up:
as §1

The subject of data set [8] is Gerbillinae. Description: Antagonist activity at NK1 receptor in iv dosed gerbil plasma assessed as inhibition of GR73632-induced foot tapping after 1 hr. It counts as functional, organism-based. The procedure, abridged: as §2
Data set [9] has as its target Cytochrome P450 3A4 (Homo sapiens, UniProt P08684). Description: Inhibition of human CYP3A4. It counts as ADME.
A short description of data set [10]: Volume of distribution at steady state in monkey at 0.5 mg/kg, iv and 1 mg/kg, po. It counts as ADME, organism-based, Macaca mulatta. The settings on record: rhesus monkey, in vivo, read-out: Vdss. The procedure, abridged: as §1
Data set [11] concerns the target T2, Cytochrome P450 2C8 (Homo sapiens, UniProt P10632).
T2 sequence (P10632 whole entry): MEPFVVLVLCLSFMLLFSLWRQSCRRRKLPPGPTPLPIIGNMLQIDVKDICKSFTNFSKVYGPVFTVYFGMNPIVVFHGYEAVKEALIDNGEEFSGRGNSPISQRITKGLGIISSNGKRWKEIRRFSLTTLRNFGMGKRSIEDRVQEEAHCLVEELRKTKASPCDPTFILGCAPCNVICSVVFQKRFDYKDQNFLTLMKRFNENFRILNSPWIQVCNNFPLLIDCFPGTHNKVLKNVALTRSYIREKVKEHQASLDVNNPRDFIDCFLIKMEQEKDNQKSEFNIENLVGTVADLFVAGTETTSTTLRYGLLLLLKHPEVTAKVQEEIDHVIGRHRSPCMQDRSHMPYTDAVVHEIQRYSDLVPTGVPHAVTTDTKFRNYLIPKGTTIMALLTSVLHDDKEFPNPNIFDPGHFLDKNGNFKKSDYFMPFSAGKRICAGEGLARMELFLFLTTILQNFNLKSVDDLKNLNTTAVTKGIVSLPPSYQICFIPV
Description: Inhibition of human CYP2C8. It counts as ADME.

The target in data set [12] is T3, Substance-K receptor (Homo sapiens, UniProt P21452).
T3 sequence (P21452 whole entry): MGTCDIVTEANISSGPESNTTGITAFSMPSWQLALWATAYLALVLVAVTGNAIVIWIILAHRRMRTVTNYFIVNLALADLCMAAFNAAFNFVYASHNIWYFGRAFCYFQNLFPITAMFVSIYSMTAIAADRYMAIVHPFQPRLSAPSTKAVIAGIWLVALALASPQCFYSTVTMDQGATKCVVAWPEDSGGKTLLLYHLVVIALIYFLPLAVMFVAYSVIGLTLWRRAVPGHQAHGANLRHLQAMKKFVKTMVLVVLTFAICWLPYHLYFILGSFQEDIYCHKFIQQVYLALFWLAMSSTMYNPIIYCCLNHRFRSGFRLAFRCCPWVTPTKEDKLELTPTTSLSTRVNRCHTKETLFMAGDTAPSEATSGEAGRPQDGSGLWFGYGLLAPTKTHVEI
Description: Binding affinity to human NK2 receptor.

Data set [13] in a line: Metabolic stability in human hepatocytes assessed as compound remaining at 1 uM after 24 hrs. It counts as ADME, cell-based, Hepatocyte. Particulars: read-out: Stability. The procedure, abridged:
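Tritium-labelled compound at 1 μM was incubated with cultured human hepatocytes (300 000 cells per incubation) for 24 h, followed by metabolite profiling.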

The nature of data set [14]: Oral bioavailability in rat at 2 mg/kg. It counts as ADME, organism-based. Particulars: in vivo. Summed up: as §1
Data set [15] relates to Rhesus monkey. Description: Ex vivo NK1 receptor occupancy in rhesus monkey brain assessed as concentration required for 50% occupancy at 13 nM plasma concentration by PET imaging analysis. It counts as functional, Macaca mulatta.
For data set [16], the system named is Gerbillinae. Description: Antagonist activity at NK1 receptor in iv dosed gerbil assessed as inhibition of GR73632-induced foot tapping after 1 hr. It counts as functional. Particulars: read-out: ID50 (the source's name). The procedure, abridged:
as §2

Data set [17] in a line: Half life in dog at 0.5 mg/kg, iv and 1 mg/kg, po. It counts as ADME, organism-based, Canis lupus familiaris. Particulars: in vivo. Summed up:
as §1

Data set [18] addresses Cytochrome P450 2D6 (Homo sapiens, UniProt P10635). Description: Inhibition of human CYP2D6. It counts as ADME.
Data set [19] addresses T4, Neuromedin-K receptor (Homo sapiens, UniProt P29371).
T4 sequence (P29371 whole entry): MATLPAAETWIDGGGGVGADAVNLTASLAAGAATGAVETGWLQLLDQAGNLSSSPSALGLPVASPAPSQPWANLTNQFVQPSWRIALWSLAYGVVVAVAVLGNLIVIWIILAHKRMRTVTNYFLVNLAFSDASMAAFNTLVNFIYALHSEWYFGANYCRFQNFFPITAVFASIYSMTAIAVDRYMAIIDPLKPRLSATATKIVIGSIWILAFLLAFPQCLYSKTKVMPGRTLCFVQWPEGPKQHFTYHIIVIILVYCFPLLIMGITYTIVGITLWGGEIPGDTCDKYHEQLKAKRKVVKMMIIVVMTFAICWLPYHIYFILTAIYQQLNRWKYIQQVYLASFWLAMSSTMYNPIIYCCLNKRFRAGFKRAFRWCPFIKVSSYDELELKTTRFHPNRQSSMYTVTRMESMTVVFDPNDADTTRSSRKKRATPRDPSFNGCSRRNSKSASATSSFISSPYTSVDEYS
Description: Binding affinity to human NK3 receptor.

The subject of data set [20] is Rhesus monkey. Description: Ex vivo NK1 receptor occupancy in rhesus monkey brain assessed as concentration required for 90% occupancy at 67 nM plasma concentration by PET imaging analysis. It counts as functional, Macaca mulatta.
A short description of data set [21]: Half life in monkey at 0.5 mg/kg, iv and 1 mg/kg, po. It counts as ADME, organism-based, Macaca mulatta. The settings on record: rhesus monkey, in vivo. The procedure, abridged:
as §1

Data set [22] has as its target T1, Substance-P receptor. Description: Antagonist activity at human NK1 receptor expressed in CHO cells assessed as IP1 generation measured as remaining substance P response at 100 nM.
The nature of data set [23]: Plasma clearance in dog at 0.5 mg/kg, iv and 1 mg/kg, po. It counts as ADME, organism-based, Canis lupus familiaris. Summed up: as §1
A short description of data set [24]: Volume of distribution at steady state in dog at 0.5 mg/kg, iv and 1 mg/kg, po. It counts as ADME, organism-based, Canis lupus familiaris. The settings on record: in vivo, read-out: Vdss. Summed up: as §1
The nature of data set [25]: Plasma clearance in rat at 1 mg/kg, iv and 2 mg/kg, po. It counts as ADME, organism-based. Summed up:
as §1

In data set [26] the test system is Gerbillinae. Description: Antagonist activity at NK1 receptor in iv dosed gerbil assessed as inhibition of GR73632-induced foot tapping. It counts as functional, organism-based. Summed up: as §2
Data set [27] has as its target T5, Nuclear receptor subfamily 1 group I member 2 (Homo sapiens, UniProt O75469).
T5 sequence (O75469 whole entry): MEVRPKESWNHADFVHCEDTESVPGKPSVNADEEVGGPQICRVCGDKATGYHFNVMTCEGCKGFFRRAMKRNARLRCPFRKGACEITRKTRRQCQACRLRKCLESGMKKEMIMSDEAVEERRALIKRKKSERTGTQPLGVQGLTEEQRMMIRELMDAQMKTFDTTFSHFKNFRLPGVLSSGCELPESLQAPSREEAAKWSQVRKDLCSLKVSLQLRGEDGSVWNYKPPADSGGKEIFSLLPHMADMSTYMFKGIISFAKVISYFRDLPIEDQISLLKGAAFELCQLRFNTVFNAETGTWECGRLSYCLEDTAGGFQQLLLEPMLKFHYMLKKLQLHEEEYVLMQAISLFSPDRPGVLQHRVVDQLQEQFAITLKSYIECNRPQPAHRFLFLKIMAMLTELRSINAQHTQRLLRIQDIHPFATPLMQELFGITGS
Description: Agonist activity at human PXR at 3.4 uM relative to rifampicin. Summed up:
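PXR agonism was measured in human hepatocytes with test compound at 3.4 μM, and the response was expressed as % relative to rifampicin.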

In data set [28] the target is Cytochrome P450 2C9 (Homo sapiens, UniProt P11712). Description: Inhibition of human CYP2C9. It counts as ADME.

Each structure is given as a SMILES string. Calls of active or inactive are those of the source.

T1 sequence (P25103 whole entry): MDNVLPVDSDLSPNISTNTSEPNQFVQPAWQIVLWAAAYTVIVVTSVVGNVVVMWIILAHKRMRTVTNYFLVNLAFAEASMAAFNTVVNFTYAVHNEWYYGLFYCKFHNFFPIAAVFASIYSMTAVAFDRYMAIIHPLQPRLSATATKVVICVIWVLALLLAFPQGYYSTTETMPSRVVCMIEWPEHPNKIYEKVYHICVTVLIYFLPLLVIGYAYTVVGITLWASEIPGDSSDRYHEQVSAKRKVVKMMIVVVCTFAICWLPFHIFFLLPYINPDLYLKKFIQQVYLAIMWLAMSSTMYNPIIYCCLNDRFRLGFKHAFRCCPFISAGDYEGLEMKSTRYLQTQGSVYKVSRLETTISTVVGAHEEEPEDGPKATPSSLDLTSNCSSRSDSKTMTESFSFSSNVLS
Cytochrome P450 2C9, sequence (P11712 whole entry): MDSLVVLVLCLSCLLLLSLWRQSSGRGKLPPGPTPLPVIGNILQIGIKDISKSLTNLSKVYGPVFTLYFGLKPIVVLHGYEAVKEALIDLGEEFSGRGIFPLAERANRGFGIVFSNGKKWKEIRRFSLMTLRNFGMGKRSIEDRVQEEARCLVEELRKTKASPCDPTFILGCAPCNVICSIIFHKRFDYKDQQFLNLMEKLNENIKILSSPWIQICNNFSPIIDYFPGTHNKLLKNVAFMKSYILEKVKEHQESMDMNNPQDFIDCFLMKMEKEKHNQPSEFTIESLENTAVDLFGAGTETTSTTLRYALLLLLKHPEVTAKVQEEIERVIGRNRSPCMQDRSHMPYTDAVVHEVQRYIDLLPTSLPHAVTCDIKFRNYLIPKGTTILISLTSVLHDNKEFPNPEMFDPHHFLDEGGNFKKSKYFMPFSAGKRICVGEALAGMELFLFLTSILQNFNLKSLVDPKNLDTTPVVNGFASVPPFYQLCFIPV
Cytochrome P450 3A4, sequence (P08684 whole entry): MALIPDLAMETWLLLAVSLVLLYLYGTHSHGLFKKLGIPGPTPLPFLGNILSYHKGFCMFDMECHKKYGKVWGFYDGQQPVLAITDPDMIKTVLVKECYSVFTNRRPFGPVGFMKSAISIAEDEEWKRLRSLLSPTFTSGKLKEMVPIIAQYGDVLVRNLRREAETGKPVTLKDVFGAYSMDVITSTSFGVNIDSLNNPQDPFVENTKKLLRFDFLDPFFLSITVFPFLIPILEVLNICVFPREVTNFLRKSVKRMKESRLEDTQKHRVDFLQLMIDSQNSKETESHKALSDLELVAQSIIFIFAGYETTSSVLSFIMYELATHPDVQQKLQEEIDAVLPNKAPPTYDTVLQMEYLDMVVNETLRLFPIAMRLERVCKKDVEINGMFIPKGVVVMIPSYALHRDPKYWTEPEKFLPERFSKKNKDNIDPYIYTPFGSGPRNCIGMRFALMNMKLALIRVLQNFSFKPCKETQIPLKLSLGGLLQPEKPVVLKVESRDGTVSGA
Cytochrome P450 2D6, sequence (P10635 whole entry): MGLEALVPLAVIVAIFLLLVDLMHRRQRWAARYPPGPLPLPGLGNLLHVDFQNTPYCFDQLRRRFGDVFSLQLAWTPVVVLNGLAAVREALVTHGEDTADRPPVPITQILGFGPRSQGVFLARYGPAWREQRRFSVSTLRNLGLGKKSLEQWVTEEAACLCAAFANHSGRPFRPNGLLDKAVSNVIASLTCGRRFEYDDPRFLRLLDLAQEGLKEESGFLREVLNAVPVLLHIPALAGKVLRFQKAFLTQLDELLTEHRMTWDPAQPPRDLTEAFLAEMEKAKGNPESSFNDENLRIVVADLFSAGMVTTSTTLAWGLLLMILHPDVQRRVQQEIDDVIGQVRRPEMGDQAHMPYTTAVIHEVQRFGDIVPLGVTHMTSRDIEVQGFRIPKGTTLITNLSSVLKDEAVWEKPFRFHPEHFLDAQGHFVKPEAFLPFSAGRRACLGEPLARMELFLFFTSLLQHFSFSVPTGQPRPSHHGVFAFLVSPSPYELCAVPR

For orientation: bioavailability means dose-corrected exposure relative to a reference, in per cent. Broadly, the IC50 is the concentration that gives 50% inhibition. As a reminder, the half-life is the time needed for the level to fall by half in the phase considered. Take `Cc1ccccc1[C@H]1[C@@H]2CN(C3=NC(=O)CO3)C[C@H]2CC[C@@H]1O[C@H](CO)c1cc(C(F)(F)F)cc(C(F)(F)F)c1`: the bioavailability in [1] was determined as 66%; in data set [7], 38%; in data set [14] it was 92%. Moreover, the IC50 turned out to be 0.75 nM in data set [2]; 8 nM in [4]; 5 nM in data set [8]; 15000 nM in data set [9]; 21000 nM in data set [11]; 7200 nM in data set [12]. For the same molecule, the IC50 in data set [18] is 61000 nM; in data set [19] it was 2500 nM; in data set [28], 41000 nM. Also, the Vd in data set [3] is 3.1 L/kg; in [10] it was 5.7 L/kg; in data set [24] it was 1.2 L/kg. The clearance was 8 mL/min/kg in data set [5], 1.4 mL/min/kg in [23] and 7.5 mL/min/kg in data set [25]. The half-life in data set [6] was 4.7 h; in data set [17] it was 11 h; in data set [21] it was 13 h. Also, in data set [13], the remaining at 24 h, 1 µM is 68%. Moreover, the Occ50 in [15] was found to be 13 nM. For the same molecule, the ED50 in [16] amounted to 0.03 mg/kg. For the same molecule, in data set [20], the Occ90 is recorded as 22 nM. Moreover, the residual activity in [22] is 3%. The inhibition result in data set [26] is “Active”. In data set [27], the Activity came to 14%.
Consider `C[C@@H](O[C@H]1CC[C@@H]2CN(C3=CC(=O)CC3)C[C@H]2[C@@H]1c1ccc(F)cc1)c1cc(C(F)(F)F)cc(C(F)(F)F)c1` [SERLOPITANT], for which the figures for the IC50 in [4], in data set [12] and in [19] were 7.7 nM, 2400 nM and 2400 nM, respectively. In data set [14], this molecule had a bioavailability of 40%. Moreover, in data set [15], the Occ50 turned out to be 9 nM. Moreover, in data set [16], the ED50 amounted to 0.08 mg/kg. Also, the Occ90 in [20] is 67 nM. For the same molecule, the residual activity in [22] came to 5%. The inhibition result in [26] is “Active”.
